According to ChEMBL document CHEMBL5303300, “EUbOPEN Chemogenomics Library - Multiplex” (2023):
Where “and” joins values, the source holds several entries; their conditions need not be identical. Equal entries are not always repeated.

System: Fibroblast
Assay: Multiplex assay against human fibroblast
Format: toxicity, cell-based
Conditions: number of replicates 2
Outline: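 Cells stained live at seeding with Hoechst33342, BioTracker Green Microtubule Cytoskeleton Dye, MitoTracker Red and Annexin V Alexa Fluor 680 were imaged on a CQ1 microscope at 37°C and 5% CO2 after compound addition. Their classification by CellPathfinder machine-learning gating ran from Hoechst high-intensity objects versus normal cells, to healthy, pyknosed or fragmented nuclei among normal cells, to mitotic or apoptotic among pyknosed cells. Tubulin, mitochondrial-mass and membrane-permeability phenotypes are per cents of healthy-nucleus cells.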

[1] = 12 h, 1 µM, compound concentration 1 uM
[2] = 12 h, 10 µM, compound concentration 10 uM
[3] = 24 h, 1 µM, compound concentration 1 uM
[4] = 24 h, 10 µM, compound concentration 10 uM
[5] = 48 h, 1 µM, compound concentration 1 uM
[6] = 48 h, 10 µM, compound concentration 10 uM

## Cn1cc(-c2ccc(-c3cncc(Cl)c3N3CCC4(CCNC4=O)CC3)cc2)cn1
[1]
  Population Apoptotic (%): 34% and 44%
  Population Fragmented Nuclei (%): 3% and 11%
  Population Healthy Nuclei (%): 66% and 70%
  Population Hoechst High Intensity Objects (%): 0%
  Population Membrane Permeable-Phenotype (%): 9% and 5%
  Population Mitochondria Different-Phenotype (%): 0% and 2%
  Population Mitotic Cells (%): 66% and 55%
  Population Normal (%): 100%
  Population Pyknosed Nuclei (%): 30% and 18%
  Population Tubulin-Different-Phenotype (%): 22% and 16%
  Total Cell Count: 162 and 230
[2]
  Population Apoptotic (%): 25% and 39%
  Population Fragmented Nuclei (%): 14% and 11%
  Population Healthy Nuclei (%): 67% and 71%
  Population Hoechst High Intensity Objects (%): 0%
  Population Membrane Permeable-Phenotype (%): 18% and 13%
  Population Mitochondria Different-Phenotype (%): 3% and 4%
  Population Mitotic Cells (%): 74% and 60%
  Population Normal (%): 100%
  Population Pyknosed Nuclei (%): 17% and 16%
  Population Tubulin-Different-Phenotype (%): 84% and 65%
  Total Cell Count: 196 and 203
[3]
  Population Apoptotic (%): 45% and 50%
  Population Fragmented Nuclei (%): 7% and 13%
  Population Healthy Nuclei (%): 38% and 57%
  Population Hoechst High Intensity Objects (%): 0%
  Population Membrane Permeable-Phenotype (%): 21% and 8%
  Population Mitochondria Different-Phenotype (%): 3% and 2%
  Population Mitotic Cells (%): 54% and 49%
  Population Normal (%): 99%
  Population Pyknosed Nuclei (%): 53% and 28%
  Population Tubulin-Different-Phenotype (%): 41% and 21%
  Total Cell Count: 157 and 229
[4]
  Population Apoptotic (%): 44% and 56%
  Population Fragmented Nuclei (%): 24% and 22%
  Population Healthy Nuclei (%): 62% and 64%
  Population Hoechst High Intensity Objects (%): 0%
  Population Membrane Permeable-Phenotype (%): 15% and 7%
  Population Mitochondria Different-Phenotype (%): 8% and 7%
  Population Mitotic Cells (%): 55% and 43%
  Population Normal (%): 99% and 100%
  Population Pyknosed Nuclei (%): 13% and 12%
  Population Tubulin-Different-Phenotype (%): 82% and 73%
  Total Cell Count: 204 and 232
[5]
  Population Apoptotic (%): 69% and 58%
  Population Fragmented Nuclei (%): 8% and 20%
  Population Healthy Nuclei (%): 50% and 57%
  Population Hoechst High Intensity Objects (%): 0% and 1%
  Population Mitochondria Different-Phenotype (%): 1% and 2%
  Population Mitotic Cells (%): 30% and 41%
  Population Normal (%): 99% and 98%
  Population Pyknosed Nuclei (%): 40% and 22%
  Population Tubulin-Different-Phenotype (%): 47% and 22%
  Total Cell Count: 154 and 211
[6]
  Population Apoptotic (%): 66% and 69%
  Population Fragmented Nuclei (%): 19% and 22%
  Population Healthy Nuclei (%): 67% and 66%
  Population Hoechst High Intensity Objects (%): 0%
  Population Membrane Permeable-Phenotype (%): 9% and 2%
  Population Mitochondria Different-Phenotype (%): 11%
  Population Mitotic Cells (%): 33% and 30%
  Population Normal (%): 99%
  Population Pyknosed Nuclei (%): 12% and 10%
  Population Tubulin-Different-Phenotype (%): 66% and 68%
  Total Cell Count: 210 and 211

## NC(=O)c1ccc(-c2nc(-c3ccc4c(c3)OCCO4)c(-c3ccccn3)[nH]2)cc1
[1]
  Population Apoptotic (%): 31% and 28%
  Population Fragmented Nuclei (%): 5%
  Population Healthy Nuclei (%): 81% and 72%
  Population Hoechst High Intensity Objects (%): 0%
  Population Membrane Permeable-Phenotype (%): 8% and 4%
  Population Mitochondria Different-Phenotype (%): 0% and 2%
  Population Mitotic Cells (%): 68% and 71%
  Population Normal (%): 100%
  Population Pyknosed Nuclei (%): 13% and 22%
  Population Tubulin-Different-Phenotype (%): 15% and 6%
  Total Cell Count: 265 and 208
[2]
  Population Apoptotic (%): 26% and 17%
  Population Fragmented Nuclei (%): 10% and 18%
  Population Healthy Nuclei (%): 57% and 67%
  Population Hoechst High Intensity Objects (%): 0%
  Population Membrane Permeable-Phenotype (%): 1% and 3%
  Population Mitochondria Different-Phenotype (%): 0% and 1%
  Population Mitotic Cells (%): 73% and 82%
  Population Normal (%): 100%
  Population Pyknosed Nuclei (%): 32% and 13%
  Total Cell Count: 187 and 209
[3]
  Population Apoptotic (%): 50% and 53%
  Population Fragmented Nuclei (%): 9% and 11%
  Population Healthy Nuclei (%): 83% and 67%
  Population Hoechst High Intensity Objects (%): 0%
  Population Membrane Permeable-Phenotype (%): 4% and 2%
  Population Mitochondria Different-Phenotype (%): 0%
  Population Mitotic Cells (%): 50% and 46%
  Population Normal (%): 100% and 99%
  Population Tubulin-Different-Phenotype (%): 12% and 5%
  Total Cell Count: 287 and 229
[4]
  Population Apoptotic (%): 37% and 14%
  Population Fragmented Nuclei (%): 12% and 24%
  Population Healthy Nuclei (%): 70% and 69%
  Population Hoechst High Intensity Objects (%): 0%
  Population Membrane Permeable-Phenotype (%): 2%
  Population Mitochondria Different-Phenotype (%): 1%
  Population Mitotic Cells (%): 62% and 85%
  Population Normal (%): 99% and 100%
  Population Pyknosed Nuclei (%): 16% and 6%
  Population Tubulin-Different-Phenotype (%): 10% and 5%
  Total Cell Count: 209 and 225
[5]
  Population Apoptotic (%): 56% and 77%
  Population Fragmented Nuclei (%): 12% and 14%
  Population Healthy Nuclei (%): 82% and 73%
  Population Hoechst High Intensity Objects (%): 0%
  Population Membrane Permeable-Phenotype (%): 4%
  Population Mitochondria Different-Phenotype (%): 0%
  Population Mitotic Cells (%): 43% and 22%
  Population Normal (%): 100% and 99%
  Population Pyknosed Nuclei (%): 5% and 12%
  Population Tubulin-Different-Phenotype (%): 5% and 4%
  Total Cell Count: 309 and 221
[6]
  Population Apoptotic (%): 33% and 40%
  Population Fragmented Nuclei (%): 16% and 24%
  Population Healthy Nuclei (%): 76% and 73%
  Population Hoechst High Intensity Objects (%): 0%
  Population Membrane Permeable-Phenotype (%): 0% and 2%
  Population Mitochondria Different-Phenotype (%): 0% and 1%
  Population Mitotic Cells (%): 66% and 60%
  Population Normal (%): 100%
  Population Pyknosed Nuclei (%): 6% and 2%
  Population Tubulin-Different-Phenotype (%): 11% and 7%
  Total Cell Count: 216 and 234
